Results of several laboratories.
Each line is one published result; the experiments were not run side by side. Values after ≈ are worked out from the molar mass of the structure shown.

OC(Cn1cncn1)(Cn1cncn1)c1ccc(F)cc1F gave an MIC of 2 µg/mL (Nakaseomyces glabratus; microbial growth, broth dilution; ATCC2001).
The IC50 of COc1ccc(-c2[nH]c3c(C)c(C)ccc3c2C(=O)c2cc(OC)c(OC)c(OC)c2)cc1O is reported as > 20 µM (tubulin polymerisation, inhibitor, absorbance).
The MIC of Oc1c(Cl)cc(Cl)cc1-c1[nH]c(Cl)c(Cl)c1Cl is reported as 0.04 µM (Bacillus subtilis; microbial growth; ATCC6051).
The IC50 of COc1ccc(-c2[nH]c3c(OC)c(OC)c(OC)cc3c2C(=O)c2cc(OC)c(OC)c(OC)c2)cc1O is reported as > 20 µM (tubulin polymerisation, inhibitor, absorbance).
For N.N.[Cl][Pt][Cl], the IC50 was 14.2 µM (HaCaT; cell growth or viability, MTT; 48 h).
The IC50 of CC[C@@]1(O)C(=O)OCc2c1cc1n(c2=O)Cc2cc3ccccc3nc2-1 is reported as 31.6 µM (LS174T; cell growth or viability, MTT; 48 h).
The MFC of O=C/C=C/c1ccccc1 is reported as 200 µg/mL (≈ 1510 µM) (Cryptococcus neoformans; microbial killing, broth dilution; clinical isolate).
Oc1c(Br)cc(Br)cc1-c1[nH]c(Br)c(Br)c1Br has an MIC of 0.01 µM (Bacillus subtilis; microbial growth; ATCC6051).
